14-3-3 Bad PPI = disrupts binding of bovine 14-3-3 zeta to phospho-Bad peptide. TR-FRET 14-3-3zeta/Dy647-pBad peptide displacement, 1 h. inhibition, % at 21.7 µM. 220,000 tested, 0.71% active;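 active = inhibition above about 70%, limit read from the data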
RanGTP-Imp inh = inhibitors of RanGTP-importin-beta interaction, primary screen, biochemical, FRET, CFP-Ran, YFP-importin-beta, homogeneous | inhibition, % (no concentration beside the values) | cell-free CFP-Ran/YFP-importin-beta FRET ratio | 300,000 tested, 1.1% active;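 active = more than half of the replicate wells show a fall in the fluorescence ratio signal beyond about 16%, limit read from the data, passing the limit was not always enough; inconclusive = exactly half of the replicate wells pass the set limit; inactive = fewer than half of replicates pass the limit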
Runt-SMMHC FRET = Runt domain-CBFb-SMMHC interaction inhibition | Q01196+Q13951 | Cerulean-Runt/Venus-CBFb-SMMHC FRET ratio 530/480, 1 h | inhibition, % at 20 µM | 220,000 tested, 0.74% active;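 active = mean inhibition across duplicate retests at 20 µM reaching about 50%, limit read from the data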;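 note: inhibitors lower the FRET ratio by blocking Runt binding to CBFb-SMMHC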
Hck Nef HTS = human Hck-Nef kinase inhibition; inhibition, % at 20 µM; 220,000 tested, 0.68% active; AID 463187; Recombinant Hck-YEEI plus Nef, Z-Lyte FRET kinase assay; P08631;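 active = Hck-Nef kinase inhibition above about 50%, limit read from the data; inactive = inhibition below that limit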
Target sequence (P08631 whole entry, looked up): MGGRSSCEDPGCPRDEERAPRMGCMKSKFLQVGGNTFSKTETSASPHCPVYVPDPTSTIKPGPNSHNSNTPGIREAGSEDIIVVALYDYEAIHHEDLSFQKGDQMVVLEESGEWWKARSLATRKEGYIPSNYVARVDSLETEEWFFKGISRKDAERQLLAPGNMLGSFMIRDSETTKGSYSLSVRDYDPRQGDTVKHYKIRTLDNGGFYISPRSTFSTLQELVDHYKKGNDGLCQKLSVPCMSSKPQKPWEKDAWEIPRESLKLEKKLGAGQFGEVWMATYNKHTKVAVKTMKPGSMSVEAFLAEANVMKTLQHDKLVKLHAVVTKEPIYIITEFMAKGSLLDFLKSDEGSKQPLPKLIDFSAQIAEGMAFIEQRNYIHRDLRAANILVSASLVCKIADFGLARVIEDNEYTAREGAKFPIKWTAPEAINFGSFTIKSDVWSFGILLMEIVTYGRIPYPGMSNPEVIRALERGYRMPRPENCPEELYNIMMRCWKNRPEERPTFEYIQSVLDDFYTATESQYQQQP
TbHK1 inh = T. brucei hexokinase 1 inhibition; recombinant TbHK1, G6PDH-coupled NADH A340; inhibition, % at 10 µM; 220,000 tested, 0.11% active; AID 1430;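 active = inhibition of 50% or more in the single-dose primary screen; inactive = inhibition below 50%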
Runt-CBFb FRET = blocks binding of human RUNX1 Runt domain to CBFb | Q01196+Q13951 | Cerulean-Runt/Venus-CBFb FRET ratio 530/480, 1 h | 220,000 tested, 0.46% active | inhibition, % at 20 µM;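 active = inhibition over about 50% at 20 µM in the single-dose screen, limit read from the data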
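Measured by: fluorescence energy transfer, 422 nm excitation, 530/480 nm emission; Assay system: Cerulean-Runt domain; Medium: Tris pH 7.5 buffer with BSA; Measure: loss of energy transfer signal; Controls: 5 µM unlabeled CBFb as full-inhibition high control; Incubation: protein complex preformed 1 h, compound exposure 1 h, room temperature, dark.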
Runt-CBFb TRFRET = Runt-CBFb binding inhibition; shares compounds with Runt-CBFb FRET; TR-FRET RUNX1 Runt domain-CBFb binding; inhibition, % at 20 µM; 480 tested, 20% active; AID 1502; in the data active = inhibition above about 40%
Each line names hits and unclear results; the compound was inactive in the other large screens (follow-up assays come after a bar, where shown). A selection: hits, their analogues and other compounds. The true share with any hit is near 2.2%.

CN1/C(=C\C(=O)c2cccnc2)Sc2ccccc21	Runt-SMMHC FRET 51, Runt-CBFb FRET 66 | Runt-CBFb TRFRET inactive
CCOCCc1nnc(NC(=O)CS(=O)(=O)c2ccc(C)cc2)s1	none (no result: 14-3-3 Bad PPI, Runt-SMMHC FRET, Hck Nef HTS, TbHK1 inh, Runt-CBFb FRET)
COCCOC(=O)c1c(N)n(CCCN2CCOCC2)c2nc3ccccc3nc12	Runt-SMMHC FRET 97, Runt-CBFb FRET 51 | Runt-CBFb TRFRET inactive
CCS(=O)(=O)N1CCN(CC2CC3C=CC2C3)CC1 (stereo not given)	none
COCCCNC(=S)NCCCNc1nc2cc3c(cc2cc1C#N)OCO3	RanGTP-Imp inh 53, Runt-SMMHC FRET 140, Runt-CBFb FRET 78 | Runt-CBFb TRFRET inactive
COc1ccc([N+](=O)[O-])cc1NC(=O)CSc1nc(C)cc(C)n1	Runt-CBFb FRET 57 | Runt-CBFb TRFRET inactive
Fc1ccc(-c2ccnc(=S)[nH]2)cc1	Runt-CBFb FRET 52 | Runt-CBFb TRFRET inactive
COC(=O)CC1C(=O)NC2CCCCC2N1C(=O)CCl (stereo not given)	Runt-CBFb FRET 51 | Runt-CBFb TRFRET inactive
Cc1cc(NC(=O)CSc2nnc(CNC(=O)c3c(F)cccc3F)o2)no1	none (no result: 14-3-3 Bad PPI, Runt-SMMHC FRET, Hck Nef HTS, TbHK1 inh, Runt-CBFb FRET)
Cc1nc2ccc(S(=O)(=O)NCC(=O)N3CCCC(C)C3)cc2s1 (stereo not given)	RanGTP-Imp inh inconclusive
CCOCCCn1c(=N)c(C(=O)NCc2ccc3c(c2)OCO3)cc2c(=O)n3ccccc3nc21	RanGTP-Imp inh 29, Runt-SMMHC FRET 125, Runt-CBFb FRET 51 | Runt-CBFb TRFRET inactive
CCCC(=O)Oc1ccc(C2NC(=O)c3ccccc3O2)cc1OC (stereo not given)	none (no result: 14-3-3 Bad PPI, Runt-SMMHC FRET, Hck Nef HTS, TbHK1 inh, Runt-CBFb FRET)
COc1ccc2nc(NC(=O)c3sc4nc(C)cc(C)c4c3N)sc2c1	Runt-CBFb FRET 65 | Runt-CBFb TRFRET inactive
O=C(O)c1cccc(S(=O)(=O)Nc2ccc3oc(=O)sc3c2)c1	Runt-SMMHC FRET 68, Runt-CBFb FRET 65 | Runt-CBFb TRFRET inactive
Oc1ccc(O)c(Cc2nc3ccccc3[nH]2)c1	Runt-CBFb FRET 53 | Runt-CBFb TRFRET inactive
O=C(CCc1c[nH]c2ccccc12)N1CCN(c2ccc(O)cc2)CC1	none
CCc1c(C)c(C#N)c2nc3ccccc3n2c1Nc1c(C)n(C)n(-c2ccccc2)c1=O	RanGTP-Imp inh 40, Runt-SMMHC FRET 92, Runt-CBFb FRET 56 | Runt-CBFb TRFRET inactive
O=C(CSc1ncnc2ccccc12)c1ccco1	RanGTP-Imp inh inconclusive, Runt-SMMHC FRET 116, Runt-CBFb FRET 59 | Runt-CBFb TRFRET 42
C=CCN1C(=O)/C(=C2/Sc3ccc(OC)cc3N2C)SC1=NCc1ccccc1	Runt-CBFb FRET 51 | Runt-CBFb TRFRET inactive
CCC1CCCCN1C(=O)CSc1nc(N)c(NC(=O)c2ccco2)c(=O)[nH]1 (stereo not given)	Runt-CBFb FRET 63 | Runt-CBFb TRFRET inactive
COC(=O)c1ccc([C@H]2CC(=O)O2)cc1	none (no result: 14-3-3 Bad PPI, Runt-SMMHC FRET, Hck Nef HTS, TbHK1 inh, Runt-CBFb FRET)
Cc1onc(-c2ccccc2)c1C(=O)NC(=S)Nc1sc2c(c1C#N)CCCC2	Runt-CBFb FRET 51 | Runt-CBFb TRFRET inactive
O=C(Nc1ccc(S(=O)(=O)NC2=NCCCCC2)cc1)c1ccc2ccccc2n1	none
CCNC(=O)N1C(CC(=O)OCC)C(=O)NC2CCCCC21 (stereo not given)	none
Cc1c(Cc2ccccc2)sc(/N=C/c2c(O)ccc3ccccc23)c1C(N)=O	RanGTP-Imp inh 120, Runt-SMMHC FRET 63, Runt-CBFb FRET 105 | Runt-CBFb TRFRET inactive
CCOC(=O)C1=C(C)N(c2ccc(C)cc2)C(=O)/C1=C\c1ccc(O)c(OC)c1	Runt-CBFb FRET 57 | Runt-CBFb TRFRET inactive
c1ccc(C2CC(c3cccs3)=NN2c2ccccc2)cc1 (stereo not given)	Runt-SMMHC FRET 84, Runt-CBFb FRET 51 | Runt-CBFb TRFRET inactive
O=C(NCC1CCOCC1)C1CCC(=O)N(Cc2cccc(C(F)(F)F)c2)C1 (stereo not given)	none (no result: 14-3-3 Bad PPI, Runt-SMMHC FRET, Hck Nef HTS, TbHK1 inh, Runt-CBFb FRET)
CCCCCNC(=O)C1CCC(Cn2c(=S)[nH]c3ccccc3c2=O)CC1 (stereo not given)	none (no result: Runt-CBFb FRET)
Cc1ccccc1C(=O)NC(=S)Nc1sc2c(c1C#N)CCCC2	none
O=C(COc1cccc(Cl)c1Cl)Nc1ccc2c(c1)CCC2	Runt-CBFb FRET 63 | Runt-CBFb TRFRET inactive
COc1ccc(C(CCN2CCN(c3ccccc3)CC2)c2c(OC)cc(OC)c3c(-c4ccccc4)cc(=O)oc23)cc1 (stereo not given)	Runt-CBFb FRET 55 | Runt-CBFb TRFRET inactive
COc1ccc(-n2c(=S)[nH]c3cc(C(=O)Nc4cccc(C)c4)ccc3c2=O)cc1	none
CCOC(=O)c1c(NC(C)=O)sc2c1CCC(C=O)=C2Sc1ccccc1	Runt-CBFb FRET 53 | Runt-CBFb TRFRET inactive
Cc1snc2sc(C(=O)c3ccc(Br)cc3)c(N)c12	none
CN1N=C(C(=O)N2CCCC(N3CCN(c4ccc(F)cc4)CC3)C2)CCC1=O (stereo not given)	none (no result: 14-3-3 Bad PPI, Runt-SMMHC FRET, Hck Nef HTS, TbHK1 inh, Runt-CBFb FRET)
COc1ccc(S(=O)(=O)N(C)CC(=O)Nc2cccc(C(C)=O)c2)cc1Cl	none
O=c1c2ccccc2sn1-c1ccc(S(=O)(=O)N2CCCC2)cc1	RanGTP-Imp inh inconclusive
CCn1c(O)c(/C=C/C=C/C=Nc2ccccc2)sc1=S	none
O=C(O)c1cccc(CSc2n[nH]c(-c3ccc(Cl)cc3Cl)n2)c1	none
O=C1C(Cl)=C(Nc2ccc3cn[nH]c3c2)C(=O)c2ccccc21	Runt-CBFb FRET 51 | Runt-CBFb TRFRET inactive
O=C(O)C1OC(Oc2cc3oc(-c4ccccc4)cc(=O)c3c(O)c2O)C(O)C(O)C1O (stereo not given)	Runt-CBFb FRET 56 | Runt-CBFb TRFRET inactive
COc1ccc(C2c3ccc(O)cc3Oc3ncn4nc(-c5ccccn5)nc4c32)cc1 (stereo not given)	RanGTP-Imp inh inconclusive, Runt-CBFb FRET 53 (no result: Runt-SMMHC FRET) | Runt-CBFb TRFRET inactive
COc1ccccc1CN1CN(S(=O)(=O)c2ccccc2)c2nc3ccccc3nc21	none
O=C(O)[C@H](Cc1ccccc1)NC(=O)N1CCN(c2ccccc2)CC1	none
FC(F)(F)c1cccc(NC(=S)N2CCN(c3cccc(C(F)(F)F)c3)CC2)c1	none
COc1cccc(OC2OC3COC(C)(C)OC3C(O)C2NC(C)=O)c1 (stereo not given)	none
O=C(Nc1ccc(-c2nc3ccccc3o2)cc1)c1ccc2c(c1)OCO2	none
Cc1cc(C)nc(Sc2nc(Cl)nc(N(c3ccccc3)c3ccccc3)n2)n1	Runt-CBFb FRET 59 | Runt-CBFb TRFRET inactive
Cc1ccc(C(=O)c2sc3nsc(C)c3c2N)cc1	Runt-CBFb FRET 50 | Runt-CBFb TRFRET 44
Cc1cc(NCCN2CCOCC2)n2c(nc3ccccc32)c1C#N	none
O=c1oc2ccc(NS(=O)(=O)c3cccc4cccnc34)cc2s1	none (no result: 14-3-3 Bad PPI, Runt-SMMHC FRET, Hck Nef HTS, TbHK1 inh, Runt-CBFb FRET)

Bioassay records (PubChem BioAssay)
